MC4R antagonist = antagonists of human melanocortin 4 receptor (MC4R). P32245. MC4R-expressing cells, MTII-stimulated cAMP, LANCE TR-FRET. inhibition, % at 6.5 µM. 0.48% of 360,000 active;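 active = inhibition above its plate's cutoff, the mean of tested wells on that plate plus 3 SD, cut at about 29% in these data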
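Material: U2OS-MC4R stable cell line | Reagent: Melanotan II challenge after compound preincubation | Doses: One concentration, 6.5 µM nominal | Incubation: 30-min compound preincubation, 1-h Melanotan II challenge, 1-h detection, room temperature | Signal: TR-FRET cAMP assay | Replicates: One well per compound, no replicates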
PREPL inh = inhibitors of human prolyl oligopeptidase-like enzyme PREPL. Q4J6C6. inhibition, % at 5.96 µM. recombinant PREPL, fluorescence polarization activity-based probe. 0.68% of 320,000 active
MC4R ag barr = human MC4R agonism via beta-arrestin; 0.98% of 360,000 active; U2OS MC4R beta-arrestin complementation, luminescence; percent of melanotan II response, DMSO zero; AID 540308; activation, % at 8.9 µM; P32245;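 active = activation above a per-plate cutoff, the mean activation of sample wells on that plate plus 3 SD, cut at about 8% in these data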
NTR1 agonist = activates human neurotensin receptor 1; P30989; 0.17% of 330,000 active; NTR1-U2OS beta-arrestin-GFP spot imaging, agonist mode; activation, % at 20 µM;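 active = activation at or above 40% of the spot to cytoplasm intensity ratio, with at least 20 cells analyzed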
Hep lipid drop = modulators of hepatic lipid droplet formation; AML12 mouse hepatocytes, oleate lipid droplets, BODIPY imaging; inhibition, % at 6.5 µM; 0.4% of 240,000 active;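 active = lipid droplet intensity inhibited by at least 50%, with more than 500 cells counted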
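Technique: fluorescence imaging, 20x objective, two fields per well / Assay system: AML12 hepatocytes (mouse) / Measure: % inhibition of lipid droplet signal / Doses: 6.5 µM single-point dosing / Incubation: overnight exposure / Reagent: 100 µM oleic acid challenge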
m5-HT2A agonist = agonists of mouse serotonin 5-HT2A receptor (HTR2A). AID 624169. activation, % at 7.6 µM. 0.66% of 360,000 active. CHO-K1 mHTR2A beta-arrestin complementation, luminescence; percent of 30 µM serotonin response;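 active = activation above a run cutoff, the mean activation of all tested compounds plus 3 SD, cut at about 14% in these data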
Target sequence (P35363 whole entry, looked up): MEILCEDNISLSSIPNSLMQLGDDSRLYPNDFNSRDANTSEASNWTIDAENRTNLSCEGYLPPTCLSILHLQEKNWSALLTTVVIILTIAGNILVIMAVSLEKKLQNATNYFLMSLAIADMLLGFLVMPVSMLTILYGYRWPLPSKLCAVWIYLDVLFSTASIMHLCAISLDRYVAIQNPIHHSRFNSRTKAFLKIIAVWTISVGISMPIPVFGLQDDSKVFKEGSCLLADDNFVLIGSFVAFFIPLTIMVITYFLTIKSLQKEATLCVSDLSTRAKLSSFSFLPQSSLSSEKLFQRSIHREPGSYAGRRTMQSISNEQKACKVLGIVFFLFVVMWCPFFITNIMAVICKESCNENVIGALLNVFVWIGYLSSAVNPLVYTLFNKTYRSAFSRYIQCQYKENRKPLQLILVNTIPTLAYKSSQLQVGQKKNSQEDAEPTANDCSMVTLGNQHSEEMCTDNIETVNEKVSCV
PREPL inh cf = confirmation of human PREPL enzyme inhibitors; shares compounds with PREPL inh; recombinant PREPL, fluorescence polarization activity probe; inhibition, % at 5.96 µM; 67% of 2,000 active; AID 2803
A number is an active result; i = inactive; nt = not tested or not shown. A selection: hits, their analogues and other compounds. The true share with any hit is near 2.7%. Rule as the data show it, unless noted: active = inhibition above about 43%; inactive = the rest.

SMILES | MC4R antagonist | PREPL inh | MC4R ag barr | NTR1 agonist | Hep lipid drop | m5-HT2A agonist | PREPL inh cf
COc1ccc(CN2CCNC(=O)C2CC(=O)NC2Cc3ccccc3C2)c(OC)c1 (configuration not stated) | i | i | i | i | i | i | nt
Nc1nn(-c2ccccc2)c(N)c1N=Nc1ccccc1F | i | 54 | i | i | i | i | 56
COc1ccc(NC(=O)CSc2ncccc2C(=O)OC(C)C)cc1OC | i | i | i | i | i | i | nt
COc1ccc(CC(N)c2csc(NC(=O)NCCc3ccccc3)n2)cc1 (configuration not stated) | i | nt | i | nt | nt | i | nt
Clc1ccc(-c2csc(NNC3=NCCCCC3)n2)cc1 | i | i | i | i | nt | i | nt
COc1ccccc1C(CNC(=O)c1cc(C)nc2ccccc12)N(C)C (configuration not stated) | i | i | i | i | i | i | nt
O=C(Cc1ccc(Cl)cc1)Nc1ccc(N2CCN(C(=O)c3ccco3)CC2)cc1 | i | 47.3 | i | i | i | i | 52.9
CN1CCN(CCCNC(=O)Cn2ncc3c4ccccc4n(C)c3c2=O)CC1 | i | i | i | i | i | i | nt
O=C1C=C(c2ccccc2)CC(c2cccs2)C1n1cnc([N+](=O)[O-])c1 (configuration not stated) | i | 48.0 | i | i | nt | i | 44.7
C[C@H]1CN([C@@H](C)CO)S(=O)(=O)c2ccc(-c3ccccc3)cc2O[C@H]1CN(C)C(=O)C1CCC1 | i | nt | i | nt | nt | i | nt
Cc1sc2ncnc(N/N=C/c3ccccc3O)c2c1C | i | 66.0 | i | nt | i | i | 64.6
Cc1ccc(C2CC(c3cccc(Cl)c3)n3nc(N)nc3N2)cc1 (configuration not stated) | i | 51.0 | i | i | i | i | 51.5
O=C1OC[C@@H]2CCCN2C(=O)[C@@H](CC(=O)N(CCO)Cc2ccccc2)C/C=C\C[C@@H]1Cc1ccc(F)cc1 | i | i | i | i | nt | i | nt
CC(C)n1cnc2c(N(C)c3ccccc3)nc(N(CCN(C)C)Cc3ccccc3)nc21 | i | 52 | i | i | i | i | 48
O=C(NCCN1CCOCC1)C1CCN(S(=O)(=O)N2CCCC2)CC1 | i | i | i | i | i | i | nt
O=C1OCCC1Sc1nnnn1-c1ccccc1 (configuration not stated) | i | i | i | i | nt | i | nt
Cc1ccc(NS(=O)(=O)c2cc3c4c(cccc4c2)C(=O)NC3=O)cc1C | i | 44.7 | i | i | i | i | i
Cc1nn(-c2ccccc2)c(N)c1N=Nc1ccccc1 | i | i | i | nt | i | i | nt
COc1ccc(CNC(=O)c2ccc(C(C)(C)C)cc2)cc1 | i | i | i | i | i | i | nt
CCN1CCN(C(=O)CCCCCn2c(=O)[nH]c3cc(C(=O)OC)ccc3c2=O)CC1 | i | i | i | i | i | i | nt
O=C1OC[C@@H]2CCCN2C(=O)[C@@H](CC(=O)N(CCO)Cc2ccccc2)C/C=C\CC[C@H]1Cc1ccc(F)cc1 | i | 43.8 | i | i | nt | i | i
O=C(C1=C[C@@H](c2ccc(Br)cc2)C[C@@H](OCc2ccc(CO)cc2)O1)N1CCN(Cc2ccc3c(c2)OCO3)CC1 | i | 45 | i | i | i | i | 59
N#Cc1cc(C#N)c(SCC(=O)N2CC(=O)Nc3ccccc32)nc1N | i | 46 | i | i | nt | i | i
Cc1ccc(Nc2nc(NCc3ccco3)c3ccccc3n2)cc1 | i | 57 | i | i | i | i | 45
CN1CCCC1CCNc1ccc2sc3ccccc3c(=O)c2c1 (configuration not stated) | i | 51 | i | i | nt | i | 48

Bioassay records from PubChem BioAssay.
